# In ChEMBL document CHEMBL1133551, “Non-depolarizing neuromuscular blocking activity of bisquaternary amino di- and tripeptide derivatives” (J Med Chem, 2000):
# Columns and labels:
# [1] = species: Gallus gallus; assay: -logED50 value for chick biventer determined.; format: functional
# Outline: (§1)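 Isolated chick biventer cervicis nerve-muscle preparation; bath fluid gassed with 5% CO2 in O2, pH 7.4. Motor nerves stimulated at 0.1 Hz with 0.2-ms rectangular pulses at supramaximal voltage to give indirect twitches. Concentration-twitch inhibition lines fitted by least squares, and the concentration producing 50% twitch block (µM) was read off.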
# [2] = test system: Felis catus; assay: Inhibitory potency in anesthetized cats, and Onset time is reported; format: functional
# Outline: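 Anesthetized cats (alpha-chloralose/pentobarbitone i.p., ventilated, 37 ± 1 °C). Tibialis anterior twitch evoked via sciatic nerve at 0.1 Hz, 0.25-ms supramaximal pulses. Increasing i.v. (jugular) doses at 30-60-min intervals. ED50 interpolated from log dose lines over 15-85% block. Onset, from injection to first maximally depressed twitch, measured at doses giving 80-95% block.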
# [3] = test system: Felis catus; assay: Recovery time (25-75 %) measured for NMB activity in anesthetized cats; format: functional, organism-based
# Outline: (§2)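 Anesthetized, ventilated cats, tibialis anterior twitch evoked by sciatic nerve stimulation at 0.1 Hz; iv doses giving 80-95% block. Onset is injection to the first maximally depressed twitch. Duration is injection to 90% spontaneous recovery relative to predrug twitch.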
# [4] = Dose causing 50% block of muscle twitch in isolated chick biventer cervicis muscle (Increase in baseline tension); settings: Gallus gallus, Muscle tissue; read-out: ED50 (the source's name)
# [5] = test system: Felis catus; assay: Duration (90%) measured for NMB activity in anesthetized cats; format: functional; outline: as §2
# [6] = test system: Felis catus; assay: Onset time was measured for NMB activity in anesthetized cats; format: functional; outline: as §2
# [7] = test system: Felis catus; assay: Inhibition of stimulated vagus nerve-induced bradycardia in anesthetized cats; format: functional
# Outline: (§3)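 Anesthetized cats. Every 100 s the vagus nerve was stimulated for 10 s at 2-5 Hz to evoke bradycardia, and the cervical sympathetic nerve was stimulated to evoke nictitating membrane contraction. Near the end of experiments, logarithmically increasing iv doses were given at 100-s intervals. Doses giving 50% block were obtained by regression and interpolation.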
# [8] = test system: Felis catus; assay: Inhibitory potency in anesthetized cats; format: functional
# Outline: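 Cats of either sex (1.9-2.6 kg), anesthetized i.p. with α-chloralose 80 mg/kg plus pentobarbitone 5 mg/kg and ventilated with room air, 37 ± 1 °C. Sciatic nerve stimulated at 0.1 Hz (0.25-ms supramaximal pulses), tibialis anterior twitch recorded. Increasing doses given iv (jugular) at 30-60-min intervals.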
# [9] = species: Gallus gallus; assay: Dose causing 50% block of muscle twitch in isolated chick biventer cervicis muscle (Increase in baseline tension); settings: Muscle tissue, read-out: ED50 (the source's name)
# [10] = (§4) Dose causing 50% block of muscle twitch in isolated chick biventer cervicis muscle; format: functional; settings: Gallus gallus, Muscle tissue; read-out: ED50 (the source's name); outline: as §1
# [11] = species: Gallus gallus; assay: as §4; format: functional, Muscle tissue; outline: as §1
# [12] = species: Felis catus; assay: Inhibition of superior cervical nerve-induced contractions of the nictitating membrane; format: functional; outline: as §3
# [13] = species: Felis catus; assay: Inhibition of stimulated vagus nerve-induced bradycardia; format: functional; outline: as §3
# [14] = test system: Monkey; assay: Duration (90%) measured for NMB activity in anesthetized rhesus monkeys; format: functional, Cercopithecidae
# Outline: (§5)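 Anesthetized, ventilated Rhesus monkeys; iv dosing at 3 × the 90% blocking dose. Onset is injection to the first maximally depressed twitch. Duration is injection to 90% spontaneous recovery versus predrug twitch.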
# [15] = test system: Monkey; assay: Onset time was measured for NMB activity in anesthetized rhesus monkeys; format: functional, Cercopithecidae; outline: as §5
# [16] = test system: Monkey; assay: Recovery time (25-75 %) measured for NMB activity in anesthetized rhesus monkeys; format: functional, organism-based; settings: Cercopithecidae; outline: as §5
# [17] = test system: Felis catus; assay: Inhibition of superior cervical nerve-induced contractions of the nictitating membrane in anesthetized cats; format: functional
# Outline: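 Cats of either sex (1.9-2.6 kg), anesthetized with i.p. alpha-chloralose 80 mg/kg plus pentobarbitone 5 mg/kg, ventilated to keep arterial pH 7.3-7.4, 37 ± 1 °C. Nictitating membrane contractions evoked by cervical sympathetic nerve stimulation, recorded every 100 s. Logarithmically increasing doses injected into the jugular vein at 100-s intervals; 50%-blocking dose obtained by regression and interpolation.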
# [18] = test system: Monkey; assay: Inhibitory potency in anesthetized rhesus monkeys; format: functional; settings: Cercopithecidae, in Macaca mulatta
# [19] = test system: Felis catus; assay: Inhibition of superior cervical nerve-induced contractions of the nictitating membrane in anesthetized cats; Pre- and post-block increases in twitch tension and short-lived muscle fasciculations 20-30 s after dosing; format: functional, organism-based; outline: as §3
SMILES,pCB50 [1],Recovery [3],Duration [5],Onset [6],ED50 [7],ED50 [8],also measured
CC(=O)O[C@H]1C[C@@H]2CC[C@@H]3[C@H](CC[C@@]4(C)[C@H]3C[C@H]([N+]3(C)CCCCC3)[C@@H]4OC(C)=O)[C@@]2(C)C[C@@H]1[N+]1(C)CCCCC1 [PANCURONIUM],6.7,4 min,11.7 min,4.1 min,0.07 µmol/kg,,ED50 [2]: 0.03 µmol/kg; EC50 [4]: 200 nM
COc1ccc(CC2c3cc(OC)c(OC)cc3CC[N+]2(C)CCC(=O)OCCCCCOC(=O)CC[N+]2(C)CCc3cc(OC)c(OC)cc3C2Cc2ccc(OC)c(OC)c2)cc1OC (stereo unspecified),,5.9 min,19.4 min,5.8 min,1.6 µmol/kg,0.1 µmol/kg,EC50 [9]: 410 nM
C[N+]1(CCNC(=O)C(Cc2ccccc2)NC(=O)C[N+]2(C)CCCCC2)CCOCC1 (stereo unspecified),3.39,,,,,,EC50 [10]: 407000 nM
O=C(C[N+]1(Cc2ccc([N+](=O)[O-])cc2)CCCCC1)NC(Cc1ccccc1)C(=O)NCC[N+]1(Cc2ccc([N+](=O)[O-])cc2)CCOCC1.[Br-].[Br-] (stereo unspecified),,,,,,10.1 µmol/kg,ED50 [11]: 19800 nM; ED50 [12]: > 11.2 µmol/kg; ED50 [13]: 0.8 µmol/kg
C[N+](C)(C)CC(=O)NCC(=O)NCC[N+]1(C)CCOCC1,,,,,,,"EC50 ([11]; Gallus gallus, Muscle tissue, read-out: ED50 (the source's name)): > 390000 nM"
C=CC[N+]1([C@H]2C[C@H]3[C@@H]4CC[C@H]5C[C@H](O)[C@@H](N6CCOCC6)C[C@]5(C)[C@H]4CC[C@]3(C)[C@H]2OC(C)=O)CCCC1 [ROCURONIUM],6.12,2.9 min,8.3 min,2 min,2.17 µmol/kg,,ED50 [2]: 0.25 µmol/kg; Duration [14]: 13.6 min; Onset [15]: 3.1 min; Recovery [16]: 5 min; EC50 [4]: 760 nM; ED50 [17]: 0.16 µmol/kg
C[N+](C)(C)CCOC(=O)CCC(=O)OCC[N+](C)(C)C [SUXAMETHONIUM],,1.9 min,5.7 min,1.7 min,,0.11 µmol/kg,ED90 [18]: 5.04 µmol/kg; Duration [14]: 9.7 min; Onset [15]: 1.5 min; EC50 [9]: 540 nM; Recovery [16]: 2.9 min; ED50 [19]: Pre- and post-block increases in twitch tension and short-lived muscle fasciculations 20-30 s after dosing
